Active and inactive are the calls of the source. The calls are words filed in the database; no cut-off is given here.
Legend:
Estrogen receptor = biological target: T1, Estrogen receptor (Homo sapiens, UniProt P03372); assay: Agonist activity at ERalpha (unknown origin) expressed in human HepG2 cells assessed as transcriptional activation after 24 hrs by ERE-luciferase reporter gene assay; format: cell-based
T1 sequence (P03372 whole entry): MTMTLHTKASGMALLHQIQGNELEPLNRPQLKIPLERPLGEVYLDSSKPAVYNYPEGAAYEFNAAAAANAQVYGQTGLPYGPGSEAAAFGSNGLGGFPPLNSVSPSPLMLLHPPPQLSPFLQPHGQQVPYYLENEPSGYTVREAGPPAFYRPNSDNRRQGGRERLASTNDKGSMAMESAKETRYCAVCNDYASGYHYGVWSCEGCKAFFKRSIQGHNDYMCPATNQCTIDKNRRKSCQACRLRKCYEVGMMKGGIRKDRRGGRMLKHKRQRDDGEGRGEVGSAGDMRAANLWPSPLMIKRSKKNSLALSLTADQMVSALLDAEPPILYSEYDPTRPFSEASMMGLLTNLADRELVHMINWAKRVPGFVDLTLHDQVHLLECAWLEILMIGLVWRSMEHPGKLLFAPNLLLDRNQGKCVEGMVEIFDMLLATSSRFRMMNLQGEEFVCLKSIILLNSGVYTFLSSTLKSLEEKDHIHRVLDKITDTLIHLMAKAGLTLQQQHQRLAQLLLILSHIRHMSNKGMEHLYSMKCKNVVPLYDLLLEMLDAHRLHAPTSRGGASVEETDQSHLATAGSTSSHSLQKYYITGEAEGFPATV
Method in brief: (§1)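 HepG2 cells were grown in DMEM with 10% FBS and transfected with a 3×ERE-luciferase reporter plus an ERα or ERβ expression vector. The next day cells were moved to phenol red-free medium with 10% charcoal-dextran-stripped FBS, plated at 20 000 cells/well and left overnight. Ligand was then added as a 12-point dose curve from 10 μM to 100 pM. Luciferase was read after 24 h, normalized to DMSO as 0% and the top of the E2 curve as 100%.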

[1] = biological target: T2, Estrogen receptor (Homo sapiens) (UniProt P03372); assay: Agonist activity at ERalpha (unknown origin) expressed in human HepG2 cells assessed as transcriptional activation after 24 hrs by ERE-luciferase reporter gene assay relative to 17beta-estradiol; format: cell-based
T2 sequence (whole entry): T1 sequence (P03372 whole entry)
Method in brief: (§2)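 HepG2 cells were cotransfected with a 3×ERE-luciferase reporter (10 μg) plus an ERα or ERβ expression vector (1.6 μg) per 10 cm dish. The next day they were replated at 20 000 cells/well in phenol red-free medium with 10% charcoal-dextran-stripped FBS and held overnight. Cells were then dosed over a 12-point range of 10 μM to 100 pM. Luciferase was read after 24 h, with DMSO set as 0% and the top of the E2 curve as 100%.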

Estrogen receptor beta [2] = biological target: T3, Estrogen receptor beta (Homo sapiens, UniProt Q92731); assay: Agonist activity at ERbeta (unknown origin) expressed in human HepG2 cells assessed as transcriptional activation after 24 hrs by ERE-luciferase reporter gene assay; format: cell-based; method in brief: as §1
T3 sequence (Q92731 whole entry): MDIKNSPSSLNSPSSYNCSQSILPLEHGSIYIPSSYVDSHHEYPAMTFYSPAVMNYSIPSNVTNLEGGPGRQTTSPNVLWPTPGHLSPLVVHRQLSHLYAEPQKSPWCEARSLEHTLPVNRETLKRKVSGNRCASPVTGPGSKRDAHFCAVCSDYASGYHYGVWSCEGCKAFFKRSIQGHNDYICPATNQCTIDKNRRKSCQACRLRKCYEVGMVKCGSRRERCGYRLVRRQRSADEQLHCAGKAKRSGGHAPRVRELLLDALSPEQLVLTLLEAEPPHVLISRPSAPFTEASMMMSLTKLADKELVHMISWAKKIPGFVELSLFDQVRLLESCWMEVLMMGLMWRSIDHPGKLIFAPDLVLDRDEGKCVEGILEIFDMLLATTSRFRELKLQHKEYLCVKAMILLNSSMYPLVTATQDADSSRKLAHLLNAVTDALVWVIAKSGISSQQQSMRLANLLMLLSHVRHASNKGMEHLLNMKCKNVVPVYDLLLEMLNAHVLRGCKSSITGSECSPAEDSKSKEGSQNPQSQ

[3] = biological target: T2, Estrogen receptor (Homo sapiens); assay: Displacement of [3H]-estradiol from human full-length ERalpha after 18 to 24 hrs by competitive radiometric binding assay relative to estradiol
Estrogen receptor beta [4] = biological target: T3, Estrogen receptor beta; assay: Displacement of [3H]-estradiol from human full-length ERbeta after 18 to 24 hrs by competitive radiometric binding assay relative to estradiol
HepG2 = assay: Agonist activity at ERalpha (unknown origin) harboring N-terminal AF1 domain deleted mutant expressed in human HepG2 cells assessed as transcriptional activation after 24 hrs by ERE-luciferase reporter gene assay; format: cell-based
Homo sapiens = species: Homo sapiens; assay: Selectivity ratio of RBA for human full length ERbeta to RBA for human full-length ERalpha
[5] = biological target: T2, Estrogen receptor (Homo sapiens); assay: Antagonist activity at ERalpha (unknown origin) expressed in human HepG2 cells assessed as inhibition of transcriptional activation after 24 hrs by ERE-luciferase reporter gene assay relative to 17beta-estradiol; format: cell-based
Method in brief: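 Antagonist mode used HepG2 cells cotransfected with a 3×ERE-luciferase reporter plus an ERα expression vector and steroid-deprived in phenol red-free medium with 10% charcoal-dextran-stripped FBS. Cells received 10 nM estradiol together with increasing compound concentrations across a 10 μM to 100 pM dose curve. Luciferase was measured after 24 h and normalized to DMSO (0%) and the top of the E2 curve (100%).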

Estrogen receptor beta [6] = biological target: T3, Estrogen receptor beta; assay: Agonist activity at ERbeta (unknown origin) expressed in human HepG2 cells assessed as transcriptional activation after 24 hrs by ERE-luciferase reporter gene assay relative to 17beta-estradiol; format: cell-based; method in brief: as §2
Estrogen receptor beta [7] = biological target: T3, Estrogen receptor beta; assay: Antagonist activity at ERbeta (unknown origin) expressed in human HepG2 cells assessed as inhibition of 17beta-estradiol-induced transcriptional activation after 24 hrs by ERE-luciferase reporter gene assay; format: cell-based
Method in brief: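 ERβ-transfected, steroid-deprived HepG2 cells carrying a 3×ERE-luciferase reporter were co-treated with 10 nM estradiol and test ligand over a range of 10 μM to 100 pM. Luciferase was read after 24 h, with each plate normalized to DMSO (0%) and the maximal E2 response (100%). IC50 and % efficacy were derived from the dose curves.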

EC50 (Estrogen receptor): 4 nM | Efficacy [1]: 114% | EC50 (Estrogen receptor beta [2]): 385 nM | RBA [3]: 15.5% | RBA (Estrogen receptor beta [4]): 38.1% | Selectivity ratio (Homo sapiens): 2.5 | Efficacy [5]: 123% | Efficacy (Estrogen receptor beta [6]): 19% | IC50 (Estrogen receptor beta [7]): 180 nM
SMILES: Oc1ccc(/C(=N\c2ccc(Cl)cc2)c2ccc(O)cc2O)cc1
Activity (HepG2): inactive

From ChEMBL document CHEMBL3232883, “Triaryl-substituted Schiff bases are high-affinity subtype-selective ligands for the estrogen receptor” (J Med Chem, 2014)
